# Compound activity from PubChem BioAssay.
# Hits are enriched below; roughly 2.5% of the tested compounds scored in any of these assays.
# E-sel inducer – E-selectin induction in HUVECs, primary screen, imaging, HUVEC, immunofluorescence imaging, single point. P16581. normalized: neutral wells 0, TNF-alpha wells 100. activation, % at 7.58 µM. actives 0.37% (n = 260,000). AID 686992, 2013;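 active means mean E-selectin-positive cell signal at least 10% of the positive control, reached in at least 60% of replicates, without over 20% cell loss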
# Target sequence (P16581 whole entry, looked up): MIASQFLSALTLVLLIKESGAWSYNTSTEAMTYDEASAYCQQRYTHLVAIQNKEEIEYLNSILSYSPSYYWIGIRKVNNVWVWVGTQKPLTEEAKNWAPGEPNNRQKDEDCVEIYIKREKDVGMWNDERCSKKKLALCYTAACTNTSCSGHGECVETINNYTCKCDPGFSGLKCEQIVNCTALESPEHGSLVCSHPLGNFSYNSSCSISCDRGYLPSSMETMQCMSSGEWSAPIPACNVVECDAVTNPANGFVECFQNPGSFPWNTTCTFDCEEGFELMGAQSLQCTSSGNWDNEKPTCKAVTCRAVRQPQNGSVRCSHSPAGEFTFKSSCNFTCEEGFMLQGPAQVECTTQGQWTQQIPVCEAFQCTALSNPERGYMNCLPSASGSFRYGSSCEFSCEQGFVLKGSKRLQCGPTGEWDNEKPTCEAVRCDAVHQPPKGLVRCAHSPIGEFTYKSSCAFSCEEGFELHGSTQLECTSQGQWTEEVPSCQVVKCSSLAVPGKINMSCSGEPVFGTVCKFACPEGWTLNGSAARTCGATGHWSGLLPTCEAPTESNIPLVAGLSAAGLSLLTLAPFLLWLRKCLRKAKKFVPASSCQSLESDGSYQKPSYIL
#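 Material: HUVEC primary endothelial cells; Amount: 3,000 cells per well; Dosing: single concentration; Medium: EGM-2 growth medium on 0.1% gelatin-coated wells; Read-out basis: percent E-selectin-positive cells; Signal: immunofluorescence imaging; Control set: TNF-alpha, DMSO.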
# SIRT5 block – SIRT5 desuccinylase inhibitors, primary screen, biochemical, fluorescence imaging, single point, set 5; NAD-dependent protein deacylase sirtuin-5, mitochondrial (Homo sapiens), Q9NXA8; actives 1.1% (n = 330,000); Purified SirT5, succinyl-peptide AMC, trypsin-coupled fluorescence; inhibition, % at 15 µM; in the data active means inhibition above about 15%
# DENV2 CPE rescue – inhibitors of DENV2 cytopathic effect, primary screen, cell-based, plate reader, single concentration. AID 651640, 2012. CPE inhibition, % at 9.99 µM. DENV2-infected cells, cytopathic effect rescue. actives 1.7% (n = 350,000); in the data active means CPE inhibition above about 20%, passing the limit was not always enough; tested in BHK-21 cells;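 further: 0% = median of neutral control wells and 100% = median of positive control wells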
# ERAP1 inh – human ERAP1 aminopeptidase inhibitors, primary screen, biochemical, single point, plate reader; Endoplasmic reticulum aminopeptidase 1 (Homo sapiens), Q9NZ08; recombinant ERAP1, Leu-AMC fluorescence, 60 min; inhibition, % at 10.7 µM; actives 0.15% (n = 340,000);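 active means mean replicate inhibition of at least 30%, or all replicates individually reaching that 30% level; inactive means mean below 30% and not every replicate reaching it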;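 further: 0% = neutral control wells and 100% = L-leucinethiol positive control wells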
# PglD inh – C. jejuni PglD acetyltransferase inhibitors, primary screen, biochemical, DTNB colorimetric, single point. UDP-N-acetylbacillosamine N-acetyltransferase PglD (Campylobacter jejuni). purified PglD enzyme, DTNB colorimetric CoA detection. inhibition, % at 12.5 µM. actives 0.098% (n = 360,000); in the data active means inhibition above about 16%, passing the limit was not always enough
# An asterisk follows results filed as active; ? = inconclusive; nt = no result shown; ! = not active in a repeat.
SMILES,E-sel inducer,SIRT5 block,DENV2 CPE rescue,ERAP1 inh,PglD inh
Cc1ccc(NS(=O)(=O)c2cccc(C(=O)N3CCCC(C)C3)c2)cc1 (stereo not drawn),nt,-1,-2,1,7
O=C(Cn1cc([N+](=O)[O-])ccc1=O)NC1CCCCC1,nt,2,?,-2,2
C[C@H](CO)N1C[C@H](C)[C@@H](CN(C)S(=O)(=O)c2cn(C)cn2)Oc2c(NS(=O)(=O)c3ccccc3)cccc2C1=O,2,-8,23*!,2,-3
CN(C)CCN1CCN(C2CN(Cc3cn(Cc4cccc(Cl)c4)nn3)S(=O)(=O)C2)CC1 (stereo not drawn),4,19*,-4,nt,nt
C[C@@H]1CN([C@H](C)CO)C(=O)c2cc(NC(=O)Cn3cnnn3)ccc2O[C@@H]1CN(C)Cc1ccc(Oc2ccccc2)cc1,88*,-2,13,-1,1
CCOC(=O)N1CCC(NC(=O)Cn2nc(-c3ccccc3)ccc2=O)CC1,nt,18*,-3,7,-2
CCCCN1C(=O)C(CC(=O)NCC2CCCCC2)CC(C(=O)N(C)C)=C1C (stereo not drawn),nt,-5,9,0,1
C=CCN(c1ccccc1)S(=O)(=O)c1cccc(C(=O)NCC(c2cccs2)N2CCOCC2)c1 (stereo not drawn),0,0,5,3,nt
C[C@H]1CN([C@@H](C)CO)C(=O)c2cc(NC(=O)C3CCCCC3)ccc2O[C@H]1CN(C)Cc1ccc(-c2ccccc2)cc1,0,40*!,-3,0,-3
CC(C)CCNC(=O)CCCOc1ccccc1,nt,nt,nt,nt,-12
Cc1ccc(S(=O)(=O)N2CC(CBr)=CCC2c2ccccc2)cc1 (stereo not drawn),0,1,-3,0,nt
O=C(CCc1nnc(Cc2cccc(C(F)(F)F)c2)o1)NCC(F)(F)F,nt,18*,6,0,nt
COc1ccc(N(CC(=O)NCc2ccc3c(c2)OCO3)S(C)(=O)=O)cc1OC,nt,7,3,-1,-4
COc1ccc(COCC23N=C4SCC(=O)N4[C@H](c4ccccc4O2)[C@H]3CO)cc1,nt,-1,26*,0,3
C[C@@H]1CN([C@H](C)CO)C(=O)c2cc(C#Cc3ccccn3)cnc2O[C@@H]1CN(C)Cc1cccnc1,0,2,0,3,0
COc1cc2c(cc1OC)CN1CCc3cc(OC)c(OC)cc3C1C2 (stereo not drawn),nt,23*,-10,1,-6
O=C1NC[C@@H](CCCCN2C[C@H](Cc3ccc(O)cc3)N(CC3CCCCC3)C(=O)C2=O)N(CCC2CCCCC2)C1=O,nt,1,59*,-2,nt
Cn1nnc(NC(=S)NC(=O)c2cccs2)n1,-2,-5,2,-4,-2
C[C@@H]1CN([C@@H](C)CO)C(=O)c2cc(NS(=O)(=O)c3ccccc3)ccc2O[C@@H]1CN(C)Cc1ccc(Oc2ccccc2)cc1,0,20*,12,-4,1
CCn1c2ccccc2c2cc(NC(=O)c3ccccc3[N+](=O)[O-])ccc21,nt,-1,32*,-1,nt
CO[C@@H]1CN(C)C(=O)c2cc(NC(=O)CC(F)(F)F)ccc2OC[C@H](C)N(C(=O)C2CCOCC2)C[C@@H]1C,0,nt,26*,0,nt
O=C1Nc2ccccc2C(=O)N(C2CCCC2)C1C(=O)NC1CC1 (stereo not drawn),0,-1,35*,-1,nt
C[C@H]1CCCCO[C@H](CN(C)C(=O)NC2CCCCC2)[C@@H](C)CN([C@@H](C)CO)C(=O)c2cc(NC(=O)c3ccncc3)ccc2O1,0,9,4,6,0
C[C@@H]1CN([C@H](C)CO)S(=O)(=O)c2ccc(-c3cccc(C#N)c3)cc2O[C@H]1CN(C)C(=O)c1ccccc1,0,1,-5,2,3
O=C(O)c1ccc2nc(-c3ccco3)c(-c3ccco3)nc2c1,nt,22*,-2,20,-5
SMILES,E-sel inducer,SIRT5 block,DENV2 CPE rescue,ERAP1 inh,PglD inh
CS/C(N)=N/C(=S)Nc1cccc(Cl)c1,nt,3,0,-7,nt
C[C@@H]1CN([C@H](C)CO)C(=O)Cc2cc(NC(=O)C3CCCCC3)ccc2O[C@@H]1CN(C)Cc1ccc(-c2ccccc2)cc1,-2,102*,9,1,-5
C[C@@H]1CCCCO[C@H](CN(C)C)[C@H](C)CN([C@H](C)CO)C(=O)c2cc(NC(=O)c3ccncc3)ccc2O1,0,-1,34*,1,1
COC(=O)C[C@@H]1C=C[C@H](NS(=O)(=O)c2ccc(OC)cc2)[C@H](CO)O1,0,-2,-2,-1,0
O=c1c2ccccc2nc2sc(Nc3ccc(F)cc3)nn12,0,-6,-4,3,9
CC1C(c2ccccc2)OCCN1C(=S)Nc1ccc(S(=O)(=O)N2CCCCC2)cc1 (stereo not drawn),0,nt,8,1,5
Cc1ccc(CNC(=O)C2CCC(=O)N(CCc3ccccn3)C2)s1 (stereo not drawn),3,-1,33*,-4,-5
CC1=C([C@H](O)CCc2ccccc2)[C@H](CO)n2c(=O)n(-c3ccccc3)c(=O)n2C1,nt,-4,36*,-1,-2
COc1cccc(NC(=O)N2CC(=O)N3[C@H](CO)[C@H](c4ccc(C#CCC5CCCC5)cc4)[C@@H]3C2)c1,0,24*,6,-2,nt
O=C(CCS(=O)(=O)Cc1ccccc1)Nc1nncs1,0,19*,11,-2,nt
CC(=O)Oc1ccc(/C=C2/SC(=S)N(Cc3ccccc3)C2=O)cc1,nt,16*,6,-3,1
C[C@H]1CN([C@@H](C)CO)C(=O)Cc2cc(NC(=O)NC3CCCCC3)ccc2O[C@@H]1CN(C)Cc1ccc(C(=O)Nc2ccccc2N)cc1,nt,-3,32*,-1,nt
C[C@@H]1CN([C@H](C)CO)C(=O)c2cc(NC(=O)Nc3ccc(F)cc3)ccc2O[C@H]1CN(C)Cc1ccncc1,-3,-1,37*,0,10
O=C(C[C@H]1CC[C@H]2[C@@H](COC[C@@H](O)CN2C(=O)c2ccccc2F)O1)NCc1ccc(F)cc1,0,3,11,-3,0
O=C(Nn1cnnc1)c1cc(-c2cccc(Br)c2)nc2ccccc12,nt,2,15,0,-2
O=C1N(Cc2cccnc2)C[C@@H]2C[C@@H](c3cccc(OC4CCCC4)c3)N3CCC[C@@]123,nt,-2,4,-4,nt
Cc1cccc2cc(CN(CC3CCCO3)C(=O)c3ccncc3)c(=O)[nH]c12 (stereo not drawn),6,nt,nt,nt,nt
CCC(=O)N1CCC2(CC1)Oc1ccc(Cl)cc1C(=O)C21CC(c2ccc(Cl)cc2)=NO1 (stereo not drawn),0,nt,90*,1,3
C[C@H]1CN([C@@H](C)CO)S(=O)(=O)c2ccc(-c3cccc(F)c3)cc2O[C@@H]1CN(C)C(=O)Nc1cc(F)ccc1F,0,19*,-9,1,5
